The nature of series [1]: folding enthalpy; higher = less favourable; fluorescence melt of hairpins on a sequencing array, two-state fit. To be noted: sodium 0.088 M. An outline of the steps: (§1)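 Folding enthalpy and melting temperature were estimated with bootstrapped two-state fits and combined across four replicates by inverse-variance weighting, with fitted temperatures raised by 9.35 °C to match UV melts. The data were Cy3 fluorescence of library hairpins, with annealed Cy3 and quencher oligos, on a sequenced MiSeq flow cell in 50 mM Na-HEPES pH 8.0, 25 mM NaCl, imaged in 2.5 °C steps up to 60 °C and normalised to pre-quench Cy3 and control constructs.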

Series [2] can be described thus: melting temperature; fluorescence melt of hairpins on a sequencing array, two-state fit, raised by 9.35 °C to match UV melts. To be noted: sodium 0.088 M. In short, it runs like this:
as §1

The values below come from the array DNA melting data of Ke et al. (doi:10.1101/2024.01.08.574731).

Consider GATGCCGAAAGGCGTATC ((((((....)))..))), for which, in series [1], the folding enthalpy was -11.5 kcal/mol. In addition, the Tm in series [2] turned out to be 36.4 °C.
As for GGCTACGAAAGTAGCGCC ((((((....)))..))), the folding enthalpy in series [1] was -9.93 kcal/mol. Besides, the Tm in series [2] came out at 55.7 °C.
The matching figures for GGGGCAACGAAAGTTCCC (((..(((....)))))): -25.5 kcal/mol and 47.4 °C.
For the sequence GATCGACCGTCGATC ((((((...)))))), the folding enthalpy in series [1] was -36 kcal/mol. In series [2], the Tm was found to be 49 °C.
The matching figures for CGGTGGAAACACCG (((((....))))): -26.1 kcal/mol and 68 °C.
Consider TTTGGGAAACCAAA (((((....))))), for which the folding enthalpy in series [1] is -13.6 kcal/mol. Further, the Tm in series [2] turned out to be 38.2 °C.
The matching figures for GACCACGGAAACATGGCC (.(((.(....).))).): -9.89 kcal/mol and 24.4 °C.
The matching figures for GTTACCGAAAGGTGAAAC ((((((....)))..))): -9.44 kcal/mol and 27.5 °C.
Take GTGAAACGAAAGTTCCAC (((.(((....))).))): the folding enthalpy in series [1] was -22.8 kcal/mol. The Tm in series [2] worked out at 43.9 °C.
With GCCATGGGAAACTGTGGC ((((..(....)..)))), in series [1], the folding enthalpy was -28.2 kcal/mol. Also, in series [2], the Tm came out at 47.1 °C.
As for GAACAGCCGAAAGGCTTC (((..(((....)))))), the folding enthalpy in series [1] is -5.48 kcal/mol. Moreover, in series [2], the Tm is 24.5 °C.
The matching figures for GATCTAGAGGTAGATC ((((((....)))))): -24.4 kcal/mol and 35.1 °C.
The matching figures for GCATTGCGAAAGCGCTGC (((..((....))..))): -18.8 kcal/mol and 45.7 °C.
The matching figures for GTGTAGCGAAAGCTTCAC (((.(((....))).))): -32 kcal/mol and 51.8 °C.
In the case of GATCCATAGATGGATC ((((((....)))))), the folding enthalpy in series [1] was -33.5 kcal/mol. For the same sequence, in series [2], the Tm is 51.2 °C.
Turning to GATCTGCCAACAGATC ((((((....)))))), the folding enthalpy in series [1] was -38.3 kcal/mol. Moreover, in series [2], the Tm amounted to 50 °C.
As for GCCAGCGAAAGCTGCGGC ((((((....)))..))), the folding enthalpy in series [1] is -13 kcal/mol. In addition, the Tm in series [2] came to 61.4 °C.
The matching figures for GGAACCGGAAACGATTCC ((((.((....)).)))): -31.3 kcal/mol and 42.8 °C.
On to TGTCAGAAATGACA (((((....))))), for which the folding enthalpy in series [1] was -17.6 kcal/mol. In series [2], the Tm turned out to be 40.2 °C.
For GCGGTCGCCCGC ((((....)))), the folding enthalpy in series [1] was -18.6 kcal/mol. Also, in series [2], the Tm was found to be 56.7 °C.
The matching figures for GGCGGCGGAAACACCGCC (((((.(....).))))): -21.9 kcal/mol and 65.2 °C.
As for GATCCTGACTAGGATC ((((((....)))))), the folding enthalpy in series [1] was -43.3 kcal/mol. For the same sequence, in series [2], the Tm stood at 56.7 °C.
With GTACTAGGAAACTAGTGC (.(((((....))))).), the folding enthalpy in series [1] is -26.9 kcal/mol. For the same sequence, in series [2], the Tm came out at 42.8 °C.
On to GCGTAGCGAAAGCAAAGC ((.(.((....)).).)), for which, in series [1], the folding enthalpy is -14.2 kcal/mol. The Tm in series [2] came to 54.5 °C.
Consider GTTTGCGGAAACGCGAAC (((.(((....))).))), for which, in series [1], the folding enthalpy was -35.7 kcal/mol. In addition, in series [2], the Tm worked out at 56.9 °C.
The matching figures for ACTAGGAAACTAGT (((((....))))): -13.9 kcal/mol and 37.9 °C.
For GAATATCCGAAAGGATTC (((..(((....)))))), in series [1], the folding enthalpy was -13.4 kcal/mol. Further, the Tm in series [2] stood at 28.5 °C.
The matching figures for GATCTGGTAACAGATC ((((((....)))))): -27 kcal/mol and 60.5 °C.
The matching figures for GGCACCGAAAGGTCGGCC ((((((....)))..))): -21.8 kcal/mol and 49.9 °C.
The matching figures for GCTGTACCGAAAGGTAGC (((..(((....)))))): -15.4 kcal/mol and 43.7 °C.
As for GATCACGCATGTGATC ((((((....)))))), in series [1], the folding enthalpy is -43.1 kcal/mol. In addition, the Tm in series [2] amounted to 67.3 °C.
